{"data": "Published values pooled from the literature", "cell line": "NCI-H460", "effect on": "cell growth or viability", "note": "Each line is one published result; the experiments were not run side by side. pIC50: −log10 of the molar value."}
{"Compound": "C=CC(=O)Nc1cc(Nc2nc(N3CCc4sccc4C3)c3sccc3n2)c(OC)cc1N1CCN(C)CC1", "test": "MTT", "endpoint": "pIC50", "result": 6.04}
{"Compound": "COc1cc(Nc2nccc(-c3cnn4nc(OC)ccc34)n2)cc(C(F)(F)F)c1", "test": "ATP luminescence", "endpoint": "pIC50", "result": 6.48}
{"Compound": "O=C1NC(=NCc2cccs2)S/C1=C\\c1ccc2ncccc2c1", "endpoint": "pIC50", "result": "< 5.00"}
{"Compound": "COc1ccc(C/C=C/c2ccc(O)c(OC)c2)cc1", "test": "MTT", "setting": "24 h", "endpoint": "IC50", "result": "12.3 µg/mL"}
{"Compound": "C=C(Cl)C(=O)Nc1cc(Nc2nc(N3CCc4sccc4C3)c3sccc3n2)c(OC)cc1N(C)CCN(C)C", "test": "MTT", "endpoint": "pIC50", "result": 5.63}
{"Compound": "O=C(O)/C=C/c1ccc(O)cc1", "test": "MTT", "endpoint": "pIC50", "result": "< 4.30"}
{"Compound": "CCC(=O)Nc1cc(Nc2nc(N3CCc4sccc4C3)c3cccnc3n2)c(OC)cc1N1CCC(N(C)C)CC1", "test": "MTT", "endpoint": "pIC50", "result": 5.61}
{"Compound": "CCN1CCN(Cc2ccc(Nc3ncc(F)c(-c4cc(F)c5nc(C)n(C(C)C)c5c4)n3)nc2)CC1", "test": "CCK-8", "endpoint": "pIC50", "result": 6.02}
{"Compound": "C=CC(=O)Nc1cc(Nc2nc(N3CCc4sccc4C3)c3cccnc3n2)c(OC)cc1N1CCN(CC)CC1", "test": "MTT", "endpoint": "pIC50", "result": 6.19}
{"Compound": "Cc1ccc(-c2ccc(O)cc2)c(C(=C2C=CC(=O)C=C2)c2ccc(O)cc2)c1C#Cc1ccc(O)cc1", "test": "MTT", "setting": "48 h", "endpoint": "pIC50", "result": 4.81}
{"Compound": "COc1cc(N(C)CCN(C)C)c(NC(=O)C=C(C)C)cc1Nc1nc(N2CCc3sccc3C2)c2sccc2n1", "test": "MTT", "endpoint": "pIC50", "result": 6.27}
{"Compound": "COc1cc2oc(-c3ccc(O)cc3)cc(=O)c2c(O)c1OC", "setting": "48 h", "endpoint": "pIC50", "result": 4.58}
{"Compound": "COc1cc(CNC(=O)CCCC/C=C/C(C)C)ccc1OCc1cn(-c2ccc(C(F)(F)F)cc2)nn1", "test": "SRB", "endpoint": "pIC50", "result": 5.18}
{"Compound": "COc1ccc(C/C=C/c2ccc(O)cc2)cc1", "test": "MTT", "setting": "24 h", "endpoint": "IC50", "result": "14.1 µg/mL"}
{"Compound": "CC(=O)c1cccc(/N=N/c2cc(/C=C/C(=O)O)ccc2O)c1", "test": "MTT", "endpoint": "pIC50", "result": "< 4.30"}
{"Compound": "COC/C(=C/Cc1ccc(OC)cc1)c1ccc(OC)cc1", "test": "MTT", "setting": "24 h", "endpoint": "IC50", "result": "75.4 µg/mL"}
{"Compound": "C=CC(=O)Nc1cc(Nc2nccc(-c3cn(C)c4ccccc34)n2)c(OC)cc1N(C)CCN(C)C", "test": "MTT", "endpoint": "pIC50", "result": 5.71}
{"Compound": "COc1cc(CNC(=O)CCCC/C=C/C(C)C)ccc1OCc1cn(-c2ccc(C#N)cc2)nn1", "test": "SRB", "endpoint": "pIC50", "result": 5.26}
{"Compound": "CC(=O)c1ccc(N=Nc2c(C(=O)O)cc(O)c(O)c2O)cc1", "test": "MTT", "endpoint": "pIC50", "result": 4.87}
{"Compound": "COc1cc(N(C)CCN(C)C)c(NC(=O)/C=C/C(C)C)cc1Nc1nc(Nc2cnn(C)c2)c2sccc2n1", "test": "MTT", "endpoint": "pIC50", "result": 5.65}
{"Compound": "CC(=O)O[C@H]1CC[C@]2(C)[C@H]3CC=C4[C@@H]5CC(C)(C)CC[C@]5(C)CC[C@@]4(C)[C@]3(C)CC[C@H]2C1(C)C", "setting": "48 h", "endpoint": "pIC50", "result": 4.97}
{"Compound": "OC/C(=C/Cc1ccc(O)cc1)c1ccc(O)cc1", "test": "MTT", "setting": "24 h", "endpoint": "IC50", "result": "44.9 µg/mL"}
{"Compound": "Cc1cccc(-n2ncc(Br)c(Br)c2=O)c1", "test": "resazurin", "setting": "96 h", "endpoint": "pIC50", "result": 5.84}
{"Compound": "O=c1[nH]cc(S(=O)(=O)Nc2cccc(-c3nnc(-c4cccc(Cl)c4)o3)c2)c(=O)[nH]1", "test": "MTT", "setting": "24 h", "endpoint": "pIC50", "result": 5.55}
{"Compound": "Oc1ccc(C/C=C(/COCc2ccccc2)c2ccc(OCc3ccccc3)cc2)cc1", "test": "MTT", "setting": "24 h", "endpoint": "IC50", "result": "27.9 µg/mL"}
{"Compound": "COc1cc([C@@H]2c3cc4c(cc3[C@@H](O[C@@H]3O[C@@H]5CO[C@@H](C)O[C@H]5[C@H](O)[C@H]3O)[C@H]3COC(=O)[C@H]23)OCO4)cc(OC)c1O", "test": "MTT", "setting": "72 h", "endpoint": "pIC50", "result": 6.08}
{"Compound": "C=CC(=O)Nc1cc(Nc2nc(N3CCc4sccc4C3)c3cccnc3n2)c(OC)cc1N1CCN(CCO)CC1", "test": "MTT", "endpoint": "pIC50", "result": 5.10}
{"Compound": "C#Cc1cccc(Nc2ncnc3cc(OCCOC)c(OCCOC)cc23)c1", "test": "MTT", "endpoint": "pIC50", "result": 7.40}
{"Compound": "COc1cc(C/C=C/c2ccc(O)cc2)ccc1O", "test": "MTT", "setting": "24 h", "endpoint": "IC50", "result": "19.9 µg/mL"}
